Measured values as given in ChEMBL document CHEMBL4334543, “Scaffold Hopping-Driven Optimization of 4-(Quinazolin-4-yl)-3,4-dihydroquinoxalin-2(1H)-ones as Novel Tubulin Inhibitors” (ACS Med Chem Lett, 2020).
≈ marks a conversion by molar mass, not a printed value. Calls of active or inactive are those of the source. No cut-off for these calls is given here.

How the values were obtained:
MCF7 = experiment: Antiproliferative activity against human MCF7 cells assessed as reduction in cell viability incubated for 72 hrs by SRB assay; format: functional; details: MCF7, 72 h
Procedure, shortened: (§1)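 Sulforhodamine B assay across a human tumor cell line panel, with CA-4 run in parallel as positive control. GI50 is the concentration giving 50% growth inhibition, read from dose–response curves. Values are mean ± SD of at least three independent experiments.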

KB = experiment: Antiproliferative activity against human KB cells assessed as reduction in cell viability incubated for 72 hrs by SRB assay; format: functional; procedure, shortened: as §1
[1] = Potency index, ratio of GI50 of paclitaxel to GI50 of compound for antiproliferative activity against human KBVIN cells assessed as reduction in cell viability incubated for 72 hrs by SRB assay; format: functional
A549 = experiment: Antiproliferative activity against human A549 cells assessed as reduction in cell viability incubated for 72 hrs by SRB assay; format: functional; details: A549, 72 h; procedure, shortened: as §1
[2] = Antiproliferative activity against human KBVIN cells assessed as reduction in cell viability incubated for 72 hrs by SRB assay; format: functional; procedure, shortened: as §1
MDA-MB-231 [3] = experiment: Cell cycle arrest in human MDA-MB-231 cells assessed as increase in accumulation of G2/M phase at 3 times of antiproliferative IC50 incubated for 24 hrs by propidium iodide based flow cytometry; format: functional
Procedure, shortened: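 Cells were fixed in EtOH, stained with propidium iodide in the presence of RNase, and analysed by flow cytometry. Cell count was plotted against linear PI fluorescence.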

MDA-MB-231 [4] = experiment: Antiproliferative activity against human MDA-MB-231 cells assessed as reduction in cell viability incubated for 72 hrs by SRB assay; format: functional; details: MDA-MB-231, 72 h; procedure, shortened: as §1
MDA-MB-231 [5] = experiment: Inhibition of tubulin polymerization in human MDA-MB-231 cells at 3 times of antiproliferative IC50 incubated for 24 hrs by DAPI staining based confocal fluorescence microscopy; format: functional, cell-based
Procedure, shortened: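 Cells were fixed in 4% PFA/PBS, immunostained for α-tubulin and counterstained with DAPI. Microtubule networks were imaged by confocal fluorescence microscopy as projections of 15–20 confocal images.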

[6] = Lipophilicity, logP of compound incubated for 24 hrs with stirrer and measured after overnight by HPLC-UV analysis; format: physicochemical
[7] = Solubility of compound at pH 7.4 incubated for 4 hrs by HPLC-UV analysis; format: physicochemical; details: buffer

| Compound | GI50 (MCF7) | GI50 (KB) | GI50 (A549) | GI50 (MDA-MB-231 [4]) | logP at 24 h [6] | solubility at 4 h [7] | RatioGI50 [1] | GI50 [2] | Activity (MDA-MB-231 [3]) | inhibition (MDA-MB-231 [5]) |
| --- | --- | --- | --- | --- | --- | --- | --- | --- | --- | --- |
| COc1ccc2c(c1)NC(=O)CCN2c1nc(C)nc2ccccc12 | 933 nM | 725 nM | 838 nM | 95 nM | – | – | – | 696 nM | Active | – |
| COc1ccc2c(c1)NC(=O)CN2c1nccc2nccnc12 | 908 nM | 777 nM | 617 nM | 915 nM | – | – | – | 638 nM | – | – |
| COc1ccc2c(c1)NC(=O)CN2c1ncnc2ncccc12 | 1200 nM | 480 nM | 566 nM | 2290 nM | – | – | – | 650 nM | Active | – |
| COc1ccc2c(c1)NC(=O)CN2c1nc(OC)nc2cc(OC)c(OC)cc12 | 968 nM | 506 nM | 544 nM | 760 nM | – | – | – | 919 nM | Active | – |
| COc1ccc2c(c1)C(=O)NCCN2c1nc(C)nc2ccccc12 | > 2000 nM | > 2000 nM | > 2000 nM | > 2000 nM | – | – | – | > 2000 nM | – | – |
| COc1ccc2c(c1)NC(=O)CN2c1nccc2c1NC=CN2 | > 40000 nM | > 40000 nM | > 40000 nM | > 40000 nM | – | – | – | > 40000 nM | – | – |
| COc1ccc2c(c1)NC(=O)CCCN2c1nc(C)nc2ccccc12 | 10500 nM | 5700 nM | 5900 nM | 9700 nM | – | – | – | 5560 nM | – | – |
| COc1ccc2c(c1)NC(=O)CCCCN2c1nc(C)nc2ccccc12 | > 10000 nM | > 10000 nM | > 10000 nM | > 10000 nM | – | – | – | > 10000 nM | – | – |
| COc1ccc2c(c1)NC(=O)CN2c1nc(NCCCO)nc2cc(OC)c(OC)cc12 | 950 nM | 516 nM | 997 nM | 820 nM | – | – | – | > 10000 nM | – | – |

Stronger by GI50 (KB), values ahead:

| GI50 (MCF7) | GI50 (KB) | GI50 (A549) | GI50 (MDA-MB-231 [4]) | logP at 24 h [6] | solubility at 4 h [7] | Compound | RatioGI50 [1] | GI50 [2] | Activity (MDA-MB-231 [3]) | inhibition (MDA-MB-231 [5]) |
| --- | --- | --- | --- | --- | --- | --- | --- | --- | --- | --- |
| 84 nM | 51 nM | 54 nM | 74 nM | – | – | CNc1nc(N2CC(=O)Nc3cc(OC)ccc32)c2cc(OC)c(OC)cc2n1 | – | 506 nM | Active | – |
| 82 nM | 45 nM | 50 nM | 76 nM | – | – | COc1ccc2c(c1)NC(=O)CN2c1nc(Cl)nc2cc(OC)c(OC)cc12 | – | 65 nM | Active | – |
| 8.4 nM | 5.6 nM | 5.3 nM | 7.7 nM | – | – | COc1ccc2c(c1)NC(=O)CN2c1nc(Cl)nc2cccnc12 | 340 | 5.7 nM | Active | – |
| 9.4 nM | 5 nM | 5.5 nM | 9.6 nM | – | – | COc1ccc2c(c1)NC(=O)CN2c1ncnc2ccc(Br)cc12 | 340 | 5 nM | Active | – |
| – | 4.6 nM | 5.4 nM | 8 nM | 2.96 | 10.9 µg/mL (≈ 34.1 µM) | COc1ccc2c(c1)NC(=O)CN2c1cc(C)nc2ccccc12 | 340 | 4.8 nM | Active | Active |
| 8.3 nM | 4.1 nM | 2.4 nM | 5.2 nM | – | – | CC(=O)O[C@H]1C(=O)[C@@]2(C)[C@H]([C@H](OC(=O)c3ccccc3)[C@]3(O)C[C@H](OC(=O)[C@H](O)[C@@H](NC(=O)c4ccccc4)c4ccccc4)C(C)=C1C3(C)C)[C@]1(OC(C)=O)CO[C@@H]1C[C@@H]2O [PACLITAXEL] | – | 1960 nM | – | – |
| 84 nM | 3.6 nM | 5.5 nM | 8.2 nM | – | – | COc1ccc(/C=C\c2cc(OC)c(OC)c(OC)c2)cc1O [COMBRETASTATIN A4] | – | 3.8 nM | Active | Active |
